Measured values reported in ChEMBL document CHEMBL2176925, “Novel ¹⁸F-labeled benzoxazole derivatives as potential positron emission tomography probes for imaging of cerebral β-amyloid plaques in Alzheimer's disease” (J Med Chem, 2012).
Active and inactive are the calls of the source. No cut-off for these calls is given here.

Tests used:
[1] = test system: Brain; assay: Drug uptake in ddY mouse brain at 370 kBq/100 ul, iv at 60 mins by gamma-counting analysis; assay type: ADME, organism-based; conditions: in vivo, 1 h
Outline: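 Normal male ddY mice (5 weeks, 20−22 g, n = 5) received 370 kBq of tracer in 100 μL saline with 5% EtOH via tail vein. Mice were sacrificed at set times after injection, and organs were excised, weighed and γ-counted against diluted injectate aliquots. Values are %ID per gram, except stomach and intestine as %ID per organ, given as mean ± SD of 5 mice.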

[2] = test system: Brain; assay: Ratio of drug uptake in brain at 2 mins to drug uptake in brain at 60 mins in ddY mouse at 370 kBq/100 ul, iv; assay type: ADME, organism-based; conditions: in vivo
Outline: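 Tail-vein injection of 370 kBq/100 μL (saline, 5% EtOH) into male ddY mice (5 weeks, 20−22 g, n = 5). Brain excised at 2 and 60 min, weighed and γ-counted against diluted injectate. Uptake is %ID/g, and the ratio is brain at 2 min divided by brain at 60 min.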

[3] = Displacement of [125I]IMPY from amyloid beta (1 to 42) fibrils after 2 hrs by gamma-counting analysis
Outline: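 Competition binding with aggregated Aβ1-42 fibrils (60 nM final) and [125I]IMPY. Inhibitors were tested at 10⁻⁵–10⁻¹⁰ M (in ethanol) in 0.2 M PBS, pH 7.4, 1 mL, for 2 h at 37 °C with shaking. Nonspecific binding was defined with 1 μM IMPY. Bound ligand was collected by GF/B filtration and γ-counted. Ki was derived from IC50 via Cheng–Prusoff.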

[4] = Displacement of [125I]TZDM from amyloid beta (1 to 40) fibrils
[5] = test system: Brain; assay: Drug uptake in iv dosed ICR mouse brain; assay type: ADME, organism-based; conditions: in vivo
[6] = n-Octanol-PBS buffer partition coefficient, log D of the compound at 370 kBq after 3 mins at pH 7.4; assay type: physicochemical
Outline: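 For log D, tubes containing n-octanol and PBS were vortexed 3 min at room temperature and centrifuged 5 min at 3000 rpm. Weighed samples of the octanol (100 μL) and buffer (500 μL) layers were counted. Log D is the log of the ratio of counts per gram, octanol to PBS.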

[7] = test system: Mus musculus; assay: Binding affinity to amyloid beta plaque in transgenic C57BL6 mouse hippocampus expressing APP Swedish mutant at 40.7 MBq, iv after 30 mins by thioflavinS-staining method; assay type: functional, organism-based; design: dose or concentration left out as unconfirmed; conditions: tested as the 18F-labelled form
Outline: (§1)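 Ex vivo: Tg2576 (C57BL6, APPsw) mice, 18 months old, and age-matched wild-type mice. Each received 40.7 MBq of tracer in 100 μL saline with 5% EtOH iv via the femoral vein and was decapitated 30 min later. Brains were frozen in dry ice and cut into 20 μm sections. Sections were exposed to an imaging plate for 8 h, then the same sections were stained with thioflavin-S.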

[8] = target: Amyloid-beta precursor protein (Homo sapiens) (UniProt P05067); assay: Binding affinity to amyloid beta plaques in […] brain at 370 kBq/100 ul after 1 hr by immunohistochemical staining method; conditions: tested as the 18F-labelled form
Outline: (§2)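 In vitro autoradiography on paraffin sections. Mouse: Tg C57BL6 APPswe/PSEN1 and wild-type, both 12 months old. Human: AD (person) and normal (person). Sections were deparaffinized through xylene and graded ethanol, held in PBS (0.2 M, pH 7.4) for 30 min, then incubated with tracer (370 kBq/100 μL) for 1 h at room temperature. Washes were 50% ethanol then water. Plates were exposed overnight. Plaques were confirmed by thioflavin-S or monoclonal Aβ1-42 antibody immunostaining.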

[9] = test system: Mus musculus; assay: Binding affinity to amyloid beta plaque in transgenic C57BL6 mouse cortex expressing APP Swedish mutant at 40.7 MBq, iv after 30 mins by thioflavinS-staining method; assay type: functional, organism-based; design: dose or concentration left out as unconfirmed; conditions: tested as the 18F-labelled form; outline: as §1
[10] = species on record: Mus musculus; assay: Binding affinity to amyloid beta plaques in transgenic C57BL6 mouse brain expressing APP Swedish mutant/PSEN1 at 370 kBq/100 ul after 1 hr by autoradiographic analysis; assay type: tissue-based; conditions: tested as the 18F-labelled form; outline: as §2
[11] = species on record: Mus musculus; assay: Binding affinity to amyloid beta plaques in transgenic C57BL6 mouse brain expressing APP Swedish mutant/PSEN1 at 370 kBq/100 ul after 1 hr by thioflavinS-staining method; assay type: tissue-based; conditions: tested as the 18F-labelled form; outline: as §2
[12] = test system: Mus musculus; assay: Binding affinity to amyloid beta plaque in transgenic C57BL6 mouse hippocampus expressing APP Swedish mutant/PSEN1 at 40.7 MBq, iv after 30 mins by autoradiographic analysis; assay type: functional, organism-based; conditions: 40.7 M, tested as the 18F-labelled form
[13] = test system: Mus musculus; assay: Binding affinity to amyloid beta plaque in transgenic C57BL6 mouse cortex expressing APP Swedish mutant/PSEN1 at 40.7 MBq, iv after 30 mins by autoradiographic analysis; assay type: functional, organism-based; conditions: 40.7 M, tested as the 18F-labelled form
[14] = target: Amyloid-beta precursor protein (Homo sapiens) (UniProt P05067); assay: Binding affinity to amyloid beta plaques in […] brain at 370 kBq/100 ul after 1 hr by autoradiographic analysis; conditions: tested as the 18F-labelled form; outline: as §2
[15] = test system: Brain; assay: Drug uptake in ddY mouse brain at 370 kBq/100 ul, iv assessed per organ at 60 mins by gamma-counting analysis; assay type: ADME, organism-based; conditions: in vivo, 1 h
[16] = test system: Brain; assay: Drug uptake in ddY mouse brain at 370 kBq/100 ul, iv assessed per organ at 2 mins by gamma-counting analysis; assay type: ADME, organism-based; conditions: in vivo

Sequence of Amyloid-beta precursor protein (Homo sapiens) (P05067 whole entry): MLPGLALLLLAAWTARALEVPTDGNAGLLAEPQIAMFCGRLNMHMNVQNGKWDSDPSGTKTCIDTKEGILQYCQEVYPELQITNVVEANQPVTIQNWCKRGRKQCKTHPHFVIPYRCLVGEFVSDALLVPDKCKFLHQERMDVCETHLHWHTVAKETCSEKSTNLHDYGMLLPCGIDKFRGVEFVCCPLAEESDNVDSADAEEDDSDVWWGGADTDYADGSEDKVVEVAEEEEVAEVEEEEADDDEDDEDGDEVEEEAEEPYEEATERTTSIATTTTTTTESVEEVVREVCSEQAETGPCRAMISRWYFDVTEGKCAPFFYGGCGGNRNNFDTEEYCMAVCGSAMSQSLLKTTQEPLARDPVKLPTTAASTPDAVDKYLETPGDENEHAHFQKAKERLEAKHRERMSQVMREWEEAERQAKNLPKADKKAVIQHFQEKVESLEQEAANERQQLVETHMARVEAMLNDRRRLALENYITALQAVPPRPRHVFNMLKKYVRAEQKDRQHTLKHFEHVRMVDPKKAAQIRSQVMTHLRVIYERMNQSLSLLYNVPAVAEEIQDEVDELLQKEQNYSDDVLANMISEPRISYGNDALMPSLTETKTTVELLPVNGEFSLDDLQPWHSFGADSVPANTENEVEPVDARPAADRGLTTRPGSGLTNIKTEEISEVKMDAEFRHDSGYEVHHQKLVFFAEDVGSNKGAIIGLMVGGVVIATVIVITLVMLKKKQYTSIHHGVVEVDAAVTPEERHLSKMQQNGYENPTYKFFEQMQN

`CNc1ccc(/C=C/c2ccc(OCCOCCOCC[18F])nc2)cc1` [FLORBETAPIR F 18] gave a Drug uptake [1] of 1.88 % ID/g, a Ratio [2] of 3.9 and a Ki [3] of 2.87 nM.
For `CN(C)c1ccc(-c2cc3cc([125I])ccc3o2)cc1`, the Ki [4] was 0.4 nM and the Drug uptake [5] was < 1.5 %ID.
With `CNc1ccc(-c2cc3cc(OCCOCCOCC[18F])ccc3o2)cn1` the logD at 0.05 h [6] was 3.11, the Ratio [2] was 2.34 and the Ki [3] was 2.4 nM.
For `CN(C)c1ccc(-c2cc3ccc([125I])cc3o2)cc1`, the Ki [4] was 0.4 nM and the Drug uptake [5] was < 1.5 %ID.
`CN(C)c1ccc(-c2cc3cc(OCCOCCOCC[18F])ccc3o2)cc1` gave a logD at 0.05 h [6] of 2.94, a Ratio [2] of 1.03 and a Ki [3] of 2 nM.
`CN(C)c1ccc(-c2cc3cc(OCCOCCOCC[18F])ccc3o2)cn1` gave a logD at 0.05 h [6] of 2.32, a Ratio [2] of 2.11 and a Ki [3] of 1 nM.
With `CNc1ccc(-c2cc3cc([125I])ccc3o2)cc1` the Ki [4] was 0.4 nM and the Drug uptake [5] was < 1.5 %ID.
With `CN(C)c1ccc(-c2nc3cc(OCCOCCOCCF)ccc3o2)cc1` the Activity [7] was “Active”, the Activity [8] was “Active” and the Activity [9] was “Active”. The Ki [3] was 3.9 nM, the Activity [10] was “Active” and the Activity [11] was “Active”. The Activity [12] was “Active”, the Activity [13] was “Active” and the Activity [14] was “Active”.
With `CNc1ccc(-c2nc3cc(OCCOCCOCCF)ccc3o2)cc1` the Activity [7] was “Active”, the Activity [8] was “Active” and the Activity [9] was “Active”. For the same compound, the Ki [3] was 9.3 nM, the Activity [10] was “Active” and the Activity [11] was “Active”. The Activity [12] was “Active”, the Activity [13] was “Active” and the Activity [14] was “Active”.
For `CNc1ccc(-c2cc3cc(OCCOCCOCC[18F])ccc3o2)cc1`, the logD at 0.05 h [6] was 3.73, the Ratio [2] was 2.11 and the Ki [3] was 3.9 nM.
With `CN(C)c1ccc(-c2nc3ccc([125I])cc3o2)cc1` the logD at 0.05 h [6] was 2.09, the Ki [4] was 0.8 nM and the Drug uptake [15] was 1.26 %ID. The Ratio [2] was 1.13, the Ki [3] was 0.8 nM and the Drug uptake [16] was 1.43 %ID.
With `Oc1ccc(-c2cc3cc([125I])ccc3o2)cc1` the Ki [4] was 0.4 nM and the Drug uptake [5] was < 1.5 %ID.
